Source: PubChem BioAssay (several laboratories)
Autophagy mod: alters autophagy in cells. MEF GFP-LC3 puncta imaging; test concentration mostly 10 µM. 190,000 tested, 0.98% active. calls only at 10 µM (by protocol);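 active = percentage of spot-positive cells more than 3 SD above its plate mean, without a fluorescence outlier flag or 80% toxicity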;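 note: spot-positive cell cutoff set from DMSO-treated cells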
Dynein cargo inh: blocks dynein driven cargo transport along microtubules | 3617.4 mouse cells, GR-EGFP nuclear translocation imaging; test concentration mostly 20 µM; stimulated with dexamethasone, 1 µM; hits give low values | z-score, hits read low | 220,000 tested, 0.47% active | AID 1381;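 active = plate z-score of nuclear minus cytoplasmic receptor signal below a set negative limit, without overly bright fluorescence or cell loss, cut at about -3.5 in these data, passing the limit was not always enough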;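 note: z-score of nuclear minus cytoplasmic ring GR-EGFP intensity difference per well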
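Medium: Induction medium lacking tetracycline, stripped serum | Probe or stimulus: 1.0 µM final dexamethasone stimulus | Schedule: 48 h induction, then 1 h compound, then 30 min agonist, 37 °C | Signal: Automated 10x imaging of fixed Hoechst-stained cells | Evaluation: Per-cell GR-EGFP intensity, nucleus versus surrounding cytoplasmic ring, well-averaged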
L929 necroptosis: L929 zVAD cell death inhibition. L929 zVAD necroptosis rescue, ATP luminescence, 24 h; with zVAD 60 µM. viability rescue, % at 10 µM. 220,000 tested, 0.38% active. AID 1377;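 active = activation, scaled between plate controls, above about 75%, limit read from the data; inactive = activation under that limit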;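 note: 0% = zVAD with DMSO and 100% = DMSO alone without zVAD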
Hck-Nef inh: human Hck-Nef kinase inhibition | Recombinant Hck-YEEI plus Nef, Z-Lyte FRET kinase assay | inhibition, % at 20 µM | 220,000 tested, 0.68% active | AID 463187;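 active = Hck-Nef kinase inhibition above about 50%, limit read from the data; inactive = inhibition below that limit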;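 note: 0% = DMSO with Hck plus Nef and 100% = Hck alone without Nef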
Target sequence (P08631 whole entry, looked up): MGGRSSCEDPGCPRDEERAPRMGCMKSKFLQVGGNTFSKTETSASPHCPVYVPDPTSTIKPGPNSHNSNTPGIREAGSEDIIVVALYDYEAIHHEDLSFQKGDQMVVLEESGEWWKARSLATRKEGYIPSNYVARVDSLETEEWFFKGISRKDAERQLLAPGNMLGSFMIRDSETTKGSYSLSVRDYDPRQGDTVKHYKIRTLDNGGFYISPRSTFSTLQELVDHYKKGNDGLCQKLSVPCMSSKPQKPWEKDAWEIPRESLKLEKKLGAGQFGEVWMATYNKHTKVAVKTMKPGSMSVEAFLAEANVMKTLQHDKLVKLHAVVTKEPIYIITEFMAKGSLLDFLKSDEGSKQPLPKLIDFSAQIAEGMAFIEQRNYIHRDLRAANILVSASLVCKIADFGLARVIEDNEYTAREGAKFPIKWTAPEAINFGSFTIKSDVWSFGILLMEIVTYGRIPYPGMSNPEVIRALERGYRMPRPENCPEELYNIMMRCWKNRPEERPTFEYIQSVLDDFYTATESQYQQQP
TNF death inh: TNF-alpha cell death inhibition in Jurkat FADD-/- cells; Jurkat FADD-/- TNF necroptosis rescue, ATP luminescence, 24 h; 0 = TNF only, 100 = no-TNF cells; activation (protection from cell death), % at 10 µM; 220,000 tested, 0.068% active;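 active = activation, meaning protection from cell death, of at least 50% relative to plate controls; inactive = activation below 50%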;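 note: necroptosis triggered by 40 ng/mL TNF-alpha added together with compound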
Mdm2 ligase inh: inhibitors of human Mdm2 E3 ubiquitin ligase; Q00987; cell-based MDM2 ubiquitination luciferase reporter, 2 h; 0 = plate control, 100 = twice control, blank-subtracted; signal enhancement, % at 5 µM; 210,000 tested, 0.11% active; AID 1230;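 active = signal enhancement of 30% or more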;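 note: luminescence tracks abundance of the self-degrading MDM2-luciferase fusion protein; higher signal means inhibition of MDM2 E3 ligase activity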
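Assay system: stable mammalian line carrying autodegrading MDM2–luciferase fusion reporter; amount: 2000 cells seeded into each well; buffer or medium: DMEM; benchmarks: plate control and blank wells; signal: luciferase luminescence; timing: 2 h compound exposure at 37 °C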
Active calls of the source: *; i = inactive; · = no result shown; + = active, no number. Hits are enriched below; roughly 2.4% of the tested compounds scored in any of these assays.

SMILES	Autophagy mod	Dynein cargo inh	L929 necroptosis	Hck-Nef inh	TNF death inh	Mdm2 ligase inh
CCOC(=O)c1cnc2cc3c(cn2c1=O)CCCC3	i	-0.91	11	1	1	-6
CCC(Sc1nc2cc3c(cc2c(=O)n1Cc1ccco1)OCO3)C(=O)Nc1ccccc1OC (configuration not stated)	+	-0.62	0	4	-4	-12
CC(C)Cn1c(SCC(=O)c2ccc(Cl)s2)nnc1-c1ccco1	i	2.4	-1	-1	-2	-15
O=[N+]([O-])c1ccc(NCc2ccccc2)nc1	i	0.19	3	1	76*	-8
Oc1c(Br)cc(Br)cc1C=NCc1ccc(F)cc1	i	0.2	8	34	0	-15
CC(C)CCSc1nnc(N)s1	·	1.1	0	19	1	-6
O=C(N/N=C/c1ccco1)c1cc(-c2cccc(Br)c2)nc2ccccc12	i	-0.94	1	4	2	-4
CCOc1cc(/C=C(/C#N)c2nc3ccccc3[nH]2)ccc1OCc1ccc(C(=O)O)o1	i	-0.28	0	64*	1	-21
O=C(O)c1cccc(-n2cccc2/C=C2/NC(=O)N(c3ccc(Cl)cc3)C2=O)c1	i	-0.42	1	82*	1	-5
COc1ccccc1-n1c(SCC(=O)Nc2cc(C)on2)nc2c(c1=O)SCC2	+	0.61	0	24	0	-5
Cc1[nH][nH]c(=O)c1C(c1ccc(-c2ccc(Cl)c(C(=O)O)c2)o1)c1c(C)[nH][nH]c1=O	+	0.43	0	25	-3	-14
Cc1cccc2cc(CN(Cc3ccco3)C(=O)NC3CCCCC3)c(=O)[nH]c12	i	-0.042	1	5	-2	1
N=C1C(c2nc3ccccc3[nH]2)=C(O)CN1c1ccc(CC(=O)O)cc1	i	0.43	1	1	0	-15
Cc1ccc2nc3c(cc(C#N)c(=O)n3-c3nccs3)c(=O)n2c1	i	-0.21	1	185*	1	-11
CC(=O)Nc1ccc(C(=O)CSc2nnnn2C2CCCC2)cc1	i	-0.31	6	20	0	-15
O=C(O)COc1ccccc1C(Nc1cccnc1)c1cc(Cl)c2cccnc2c1O (configuration not stated)	i	-0.23	1	19	0	-13
COc1cccc(CNC(=O)C2CCC(CNS(=O)(=O)c3cccc4nsnc34)CC2)c1 (configuration not stated)	i	0.88	0	1	2	2
CC[n+]1c(C=C2C=C(C)OC(C)=C2)sc2ccccc21	+	-2.3	0	14	-10	-28
COc1ccc(-n2c(SCC(=O)O)nc3sc4c(c3c2=O)CCC4)cc1	i	-0.59	1	12	1	-4
CC(NCC(O)COC1CCC(C(C)(C)C)CC1)c1ccccc1 (configuration not stated)	+	0.56	7	25	2	-15
Cc1noc(/C=C/c2ccc(-c3ccccc3Cl)o2)c1[N+](=O)[O-]	+	-0.75	0	0	-1	-12
O=C(NCCN1CCOCC1)c1ccc2c(c1)ncn2C1CCCCC1	i	1.1	88*	1	0	-2
CCC(=O)OC1=C2C(=Nc3c(c(=O)n(C)c(=O)n3C)C2c2ccccc2)c2ccccc21 (configuration not stated)	i	-0.42	0	10	0	·
CN(C(=O)COC(=O)CNC(=O)c1sc2ccccc2c1Cl)c1ccccc1	i	1.6	0	-1	1	2
COc1cc(NC(=O)CCNS(=O)(=O)c2ccc3c(c2)CCC(=O)N3)cc(OC)c1	i	-0.85	·	3	1	-13
SMILES	Autophagy mod	Dynein cargo inh	L929 necroptosis	Hck-Nef inh	TNF death inh	Mdm2 ligase inh
Cc1ccc2nc3cc([N+](=O)[O-])cc([N+](=O)[O-])c3cc2c1	+	-6.3*	44	42	-15	9
CC(C)NS(=O)(=O)c1ccc(OCC(=O)N(C)Cc2ccccc2)cc1	i	0.23	-1	5	2	-1
CC(C)Cn1c(N)c(C(=O)NCC2CCCO2)c2nc3ccccc3nc21 (configuration not stated)	i	-0.21	6	53*	-10	-1
Cc1ccc(CNCC(=O)Nc2ccc(N3CCOCC3)cc2)cc1	·	0.0026	1	7	3	-6
CCOc1ncccc1C(=O)OCC(=O)N(CC)c1ccccc1	+	-0.73	1	21	0	-42
COc1cccc(NC(=O)c2cc(-c3cccnc3)nc3c(Cl)cccc23)c1	i	1.4	84*	3	-7	-10
CCCCOc1ccccc1C1C(C(=O)OC)=CN(CC)C=C1C(=O)OC	i	3.6	0	62*	-1	6
N#Cc1c(NC(=S)NC(=O)c2ccccc2)sc2c1CCCC2	i	0.71	0	8	2	9
O=C(NCC1COc2ccccc2O1)c1cc2ccccc2o1 (configuration not stated)	i	0.066	0	7	-1	·
COc1ccc(CN=CC2=C(O)CNC2=O)cc1	i	-0.23	0	-23	1	-6
O=C(OCc1ccccc1)c1cn(-c2ccccc2)nc1-c1ccncc1	i	-0.27	0	1	-1	5
O=C1CN(C(=O)c2cc([N+](=O)[O-])ccc2Cl)C(c2ccc(F)cc2)c2cc(F)ccc2N1 (configuration not stated)	i	-0.044	-1	-2	0	-19
CC(=O)/C(=N\Nc1ccc(C)cc1)Sc1nncn1C	+	2.8	0	-3	0	-19
O=C(NCCc1ccccc1)C1CCN(C2CCN(Cc3ccc(CO)o3)CC2)CC1	i	-0.32	1	18	2	38*
CCOc1cc(/C=C2\N=C(SC)SC2=O)cc([N+](=O)[O-])c1OC(C)=O	i	2.1	0	13	-2	-10
CSc1nc(=S)n(Cc2ccccc2)c(C)c1C(C)=O	+	-0.71	-1	2	0	-1
CCC(=O)NC(=S)Nc1cccc(NC(=O)c2ccccc2)c1	+	1.6	19	16	1	-11
O=C1N/C(=C/c2ccc(N3CCCC3)cc2)C(=O)N1c1ccccc1	+	1.5	0	3	2	-8
CCN(C)c1ccc(/C=N\n2nnnc2N)cc1	+	-0.93	2	54*	-5	4
O=C1CC(Sc2nnnn2C2CCCCC2)C(=O)N1c1ccccc1 (configuration not stated)	i	-0.27	0	1	-7	12
